Test results reported in PubChem BioAssay.
Results filed as inconclusive are left out.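 How the source made its calls, unless noted: active means growth inhibition above 25% in both replicates, a cutoff set 3 SD above the mean; inconclusive means above 25% in only one replicate; inactive means the rest.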

Experiments:
[1] = S. cerevisiae growth inhibition in permissive medium (OD615), pilot counter-assay for S. cerevisiae lifespan shortening project, permissive growth control (AID 705); conditions: OD615, 24 h, at 10 µM, active compounds read high
Outline: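 Test system: Saccharomyces cerevisiae strain carrying genetically modified DeaD replicative-lifespan system; buffer or medium: SC raffinose/galactose permissive medium; dosing: one dose 10 µM, DMSO 0.25% final; times: 24 h exposure, 30 °C; measured by: OD at 615 nm; read-out basis: growth inhibition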

[2] = S. cerevisiae growth inhibition in restrictive medium, OD615, pilot screen, restrictive growth control, yeast lifespan reduction project (AID 706;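 active means growth inhibition above a set limit, 3 SD over mean compound inhibition, in both replicates, cut at about 43% in these data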;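 further: modified DeaD lifespan yeast strain shifted to restrictive glucose medium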); conditions: OD615, 48 h, at 10 µM, active compounds read high
Outline: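 material = engineered S. cerevisiae DeaD strain | buffer or medium = glucose-based CSMM-D restrictive medium | dosing = one concentration, 10 µM final, 0.25% DMSO | schedule = 4 h pre-growth plus 48 h compound exposure, 30 °C | detection = OD615 absorbance reading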

[3] = doxorubicin toxicity protection in MRP-1 cells – H69AR cells, CellTiter-Glo, duplicate, MRP-1 activator project, pilot screen (AID 807;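 active means viability increase at or above a cutoff of the median across tested compounds plus 3 SD, cut at about 8.5% in these data, passing the limit was not always enough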;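 further: compound pretreatment 18-22 h then 72 h combined with doxorubicin; 0% = doxorubicin alone and 100% = vehicle without doxorubicin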); conditions: H69AR viability with doxorubicin, CellTiter-Glo luminescence; at 10 µM; active compounds read high
[4] = viability of HCT116 without oncogenic beta-catenin – human colon tumor cells, pilot screen (AID 823;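 active means cell viability at or below a set limit in both duplicate runs, the limit being the all-compound median minus 4 SD, cut at about 23% in these data, passing the limit was not always enough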;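 further: 0% = wells killed by 20 µM Hyamine and 100% = untreated DMSO cell wells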); conditions: HCT116 beta-catenin knockout viability, CellTiter-Glo, 60 h; at 10 µM; active compounds read low
[5] = viability of PTEN-null HCT116 cells – cell-based, HCT116 clonal line, CellTiter-Glo, pilot screen (AID 824;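 active means viability at or below 27.92% in each of two runs, the all-compound median minus 4 SD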;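 further: 0% = 20 µM Hyamine control and 100% = vehicle cell control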); conditions: HCT116 PTEN-deleted viability, 60 h, at 10 µM, active compounds read low
[6] = RAM pathway blockade in budding yeast – dse1pr::URA3 reporter, 5-FOA selection, pilot screen (AID 869;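 active means inhibition over a set limit, the all-compound mean plus 3 SD, in both replicate runs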;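 further: 0% = DMSO wells with no growth and 100% = 10 µM 1-NA-PP1 with full growth; RAM network block rescues cells from 5-FOA so hits raise OD615 growth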); conditions: S. cerevisiae dse1pr::URA3 5-FOA growth, OD615, 2 d; at 10 µM; active compounds read high; strain carries analog-sensitive mutant Cbk1 kinase
[7] = RAM signaling pathway blockade in yeast – S. cerevisiae, Pdr1DBD-CYC8 efflux-inhibited sensitized strain, primary screen (AID 1298;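 active means RAM network inhibition above 8.4% in each of two replicates, 3 SD over the compound average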;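 further: 0% = DMSO untreated cells without growth and 100% = 10 µM 1-NA-PP1 full growth; higher means more yeast growth rescued from 5-FOA killing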); conditions: S. cerevisiae cbk1-as DSE1-URA3 strain, 5-FOA growth OD615, 2 d; at 50 µM; active compounds read high

O=C(Cn1ncc2c1-c1ccccc1OC2)N1CCN(Cc2ccc3c(c2)OCO3)CC1
inactive: growth inhibition [1] -1.44% | growth inhibition [2] 10.4% | viability increase [3] -3.39% | viability [4] 84.7% | viability [5] 90.2% | inhibition [6] 1.9% | RAM network inhibition [7] 2.06%

N#Cc1ccc(OCCN2C(=O)NC3(CCSC3)C2=O)cc1 (stereo unspecified)
inactive: growth inhibition [1] -2.65% | growth inhibition [2] -19% | viability increase [3] -1.88% | viability [4] 101% | viability [5] 94.4% | inhibition [6] 0.975% | RAM network inhibition [7] 0.56%

Cc1[nH]c(C)c2c(=O)n(-c3ccccc3)ncc12
inactive: growth inhibition [1] -19.9% | growth inhibition [2] -17.5% | viability increase [3] 0.12% | viability [4] 101% | viability [5] 102% | inhibition [6] 1.31% | RAM network inhibition [7] 2.55%

O=C(CN1CCCCC1)Nc1nnc(-c2ccccc2)s1
inactive: growth inhibition [1] -11.4% | growth inhibition [2] -5.87% | viability increase [3] 1.16% | viability [4] 95.2% | viability [5] 98.5% | inhibition [6] 0.38% | RAM network inhibition [7] 0.64%

N#CCCN1CCN(S(=O)(=O)c2ccc(S(=O)(=O)NC3CC3)cc2)CC1
inactive: growth inhibition [1] -10.4% | growth inhibition [2] -5.2% | viability increase [3] 0.24% | viability [4] 103% | viability [5] 99.6% | inhibition [6] 0.68% | RAM network inhibition [7] 3.16%

CC(c1cccnc1)N(C(=O)Nc1ccccc1)C1CCCCC1 (stereo unspecified)
inactive: growth inhibition [1] -1.48% | growth inhibition [2] -10.8% | viability increase [3] -2.35% | viability [4] 92.1% | viability [5] 91.6% | inhibition [6] 1.96% | RAM network inhibition [7] 5.08%

Cc1ccc(OCCNC(=O)c2ccco2)cc1C
inactive: growth inhibition [1] 0.475% | growth inhibition [2] -5.61% | viability increase [3] -1.46% | viability [4] 102% | viability [5] 101% | inhibition [6] 1.63% | RAM network inhibition [7] -1.46%

Cc1ccc(S(=O)(=O)NCc2ccco2)cc1C
inactive: growth inhibition [1] -1.9% | growth inhibition [2] -6.06% | viability increase [3] -3.83% | viability [4] 100% | viability [5] 97.2% | inhibition [6] 0.075% | RAM network inhibition [7] 2.42%

CCN(CC)Cc1c[nH]c2c(C(=O)OC)cccc12
inactive: growth inhibition [1] -11.4% | growth inhibition [2] -23.5% | viability increase [3] -4.51% | viability [4] 101% | viability [5] 94.9% | inhibition [6] 2% | RAM network inhibition [7] -1.31%

CCOC(=O)N1CCC(N2C(=O)c3cc(C(=O)NC4CCCCC4)ccc3C2O)CC1 (stereo unspecified)
inactive: growth inhibition [1] -2.13% | growth inhibition [2] -0.895% | viability increase [3] -3.03% | viability [4] 94.5% | viability [5] 88.1% | inhibition [6] 0.045% | RAM network inhibition [7] 3.81%

CCOC(=O)C1=C(Nc2cccc(Cl)c2)OCC1=O
inactive: growth inhibition [1] -17.9% | growth inhibition [2] 3.65% | viability increase [3] -1.85% | viability [4] 102% | viability [5] 99% | inhibition [6] 2.21% | RAM network inhibition [7] 4.51%

O=C(NCCN1CCOCC1)c1ccc2c(c1)ncn2C1CCCC1
inactive: growth inhibition [1] -10% | growth inhibition [2] 5.44% | viability increase [3] -0.55% | viability [4] 106% | viability [5] 105% | inhibition [6] 1.44% | RAM network inhibition [7] 4.43%

O=C(COc1ccc(Cl)cc1)OCC(=O)N1CCCC1
inactive: growth inhibition [1] -6.8% | growth inhibition [2] -26.8% | viability increase [3] -2.32% | viability [4] 94.5% | viability [5] 95.3% | inhibition [6] 1.44% | RAM network inhibition [7] 3.51%

C=CCn1c(NCc2cc(C)ccc2O)nc2ccccc21
inactive: growth inhibition [1] -18.2% | growth inhibition [2] -17.9% | viability increase [3] -2.74% | viability [4] 82.8% | viability [5] 70.6% | inhibition [6] -0.74% | RAM network inhibition [7] 2.04%

Cc1cc(NC(=O)CSc2nc3c(c(=O)n2-c2ccccc2)SC(C)C3)no1 (stereo unspecified)
inactive: growth inhibition [1] -3.02% | growth inhibition [2] -11.7% | viability increase [3] -2.58% | viability [4] 93% | viability [5] 91.2% | inhibition [6] 4.66% | RAM network inhibition [7] 1.22%

COc1ccc(N(CC(=O)Nc2ccc(C)cn2)S(=O)(=O)c2c(C)nn(C)c2C)cc1
inactive: growth inhibition [1] -17.5% | growth inhibition [2] -9.45% | viability increase [3] -1.95% | viability [4] 97.5% | viability [5] 96.2% | inhibition [6] 0.055% | RAM network inhibition [7] 5.27%

CC(=O)c1c(NCc2ccccc2)nc(=O)n(-c2ccccc2)c1C
inactive: growth inhibition [1] -4.12% | growth inhibition [2] 4.42% | viability increase [3] -1.28% | viability [4] 94.7% | viability [5] 97% | inhibition [6] 1.98% | RAM network inhibition [7] 4.07%

COCCNC(=O)CN(c1cc(C(F)(F)F)ccc1Cl)S(C)(=O)=O
inactive: growth inhibition [1] -2.77% | growth inhibition [2] 1.25% | viability increase [3] -0.83% | viability [4] 99.9% | viability [5] 97.5% | inhibition [6] 3.02% | RAM network inhibition [7] 0.87%
